# Measured values: ChEMBL document CHEMBL3272217, “6,11-Dihydro-11-oxodibenz [b,e] oxepinacetic acids with potent antiinflammatory activity” (J Med Chem, 1976)
# Legend:
# [1] = tested on: Rattus norvegicus; experiment: Antiinflammatory activity in po dosed rat assessed as inhibition of carrageenan-induced paw edema; assay type: functional; settings: for ED50: Rattus norvegicus, po, read-out: ID50 (the source's name)
# Method in brief: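 Carrageenan paw edema (Winter method) in male rats, seven animals per dose. Drug given orally as a suspension in 0.5% CMC at three or more dose levels within 0.1–18 mg/kg.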
# [2] = Toxicity in po dosed rat assessed as induction of gastric lesion; assay type: organism-based, Stomach; settings: in vivo, read-out: UD50 (the source's name)
# Method in brief: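 Gastric lesions scored by the Jahn and Adrian method in male rats, ten animals per dose level, after oral dosing. UD50 and 95% fiducial limits by the Litchfield–Wilcoxon method.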
# [3] = Acute toxicity in po dosed rat after 7 days; settings: in vivo
# [4] = tested on: Rattus norvegicus; experiment: Analgesic activity in carrageenan-treated po dosed rat assessed as concentration required to double pain index of control; assay type: functional
# Method in brief: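 Randall–Selitto paw-pressure test in male rats after carrageenan injection, seven animals per dose level. Pain index = pain threshold after carrageenan / threshold before carrageenan. AID2.0 is the dose doubling the control group's pain index. It and its 95% fiducial limits come from a least-squares regression line, with limits by Fieller's equation.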
# [5] = tested on: Rattus norvegicus; experiment: Antiinflammatory activity in Wistar albino rat assessed as inhibition of adjuvant-induced arthritis at 0.25 mg/kg, po administered for 14 days prior to adjuvant challenge relative to control; assay type: functional
# Method in brief: (§1)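 Adjuvant arthritis in female rats, ten animals per dose. Oral treatment given either prophylactically or therapeutically at the stated doses. Percent inhibition reported as mean ± SE.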
# [6] = tested on: Rattus norvegicus; experiment: Antiinflammatory activity in Wistar albino rat assessed as inhibition of adjuvant-induced arthritis at 0.25 mg/kg, po administered for 14 days followed by adjuvant challenge relative to control; assay type: functional; settings: 336 h; method in brief: as §1
# [7] = tested on: Mus musculus; experiment: Analgesic activity in po dosed mouse assessed as inhibition of acetic acid-induced writhing; assay type: functional
# Method in brief: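 Acetic acid writhing test (Koster method) in male mice, ten animals per dose level.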
# [8] = tested on: Rattus norvegicus; experiment: Antiinflammatory activity in rat with prolonged phase of inflammation assessed as inhibition of adjuvant-carrageenan-induced paw edema at 2 mg/kg, po relative to control; assay type: functional
# Method in brief: (§2)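 Adjuvant-carrageenan-induced inflammation in female rats, ten animals per dose. Oral dosing at 1 or 2 mg/kg. Edema inhibition scored separately for the acute and prolonged phases, given as % inhibition (mean ± SE).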
# [9] = tested on: Rattus norvegicus; experiment: Antiinflammatory activity in rat with acute phase of inflammation assessed as inhibition of adjuvant-carrageenan-induced paw edema at 2 mg/kg, po relative to control; assay type: functional; method in brief: as §2
# [10] = tested on: Rattus norvegicus; experiment: Antiinflammatory activity in rat with acute phase of inflammation assessed as inhibition of adjuvant-carrageenan-induced paw edema at 1 mg/kg, po relative to control; assay type: functional; method in brief: as §2
# [11] = tested on: Rattus norvegicus; experiment: Antiinflammatory activity in rat with prolonged phase of inflammation assessed as inhibition of adjuvant-carrageenan-induced paw edema at 1 mg/kg, po relative to control; assay type: functional; method in brief: as §2
# [12] = tested on: Rattus norvegicus; experiment: Potency index, ratio of phenylbutazone ID50 to compound ID50 for antiinflammatory activity in po dosed rat assessed as inhibition of carrageenan-induced paw edema; assay type: functional
# Method in brief: (§3)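 The ratio uses oral carrageenan paw-edema ID50 values from male rats, seven animals per dose, with drugs suspended in 0.5% CMC. Each ID50 comes from a least-squares dose–response regression. The index is reference ID50 divided by test ID50 on a weight basis.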
# [13] = tested on: Rattus norvegicus; experiment: Potency index, ratio of indomethacin ID50 to compound ID50 for antiinflammatory activity in po dosed rat assessed as inhibition of carrageenan-induced paw edema; assay type: functional; method in brief: as §3
# [14] = tested on: Rattus norvegicus; experiment: Potency index, ratio of ketoprofen ID50 to compound ID50 for antiinflammatory activity in po dosed rat assessed as inhibition of carrageenan-induced paw edema; assay type: functional; method in brief: as §3
# [15] = tested on: Rattus norvegicus; experiment: Antiinflammatory activity in Wistar albino rat assessed as inhibition of adjuvant-induced arthritis at 0.5 mg/kg, po administered for 14 days prior to adjuvant challenge relative to control; assay type: functional; method in brief: as §1
# [16] = tested on: Rattus norvegicus; experiment: Antiinflammatory activity in Wistar albino rat assessed as inhibition of adjuvant-induced arthritis at 0.5 mg/kg, po administered for 14 days followed by adjuvant challenge relative to control; assay type: functional; settings: 336 h; method in brief: as §1
# [17] = tested on: Rattus norvegicus; experiment: Antiinflammatory activity in Wistar albino rat assessed as inhibition of adjuvant-induced arthritis at 10 mg/kg, po administered for 14 days prior to adjuvant challenge relative to control; assay type: functional; method in brief: as §1
# [18] = tested on: Rattus norvegicus; experiment: Antiinflammatory activity in Wistar albino rat assessed as inhibition of adjuvant-induced arthritis at 10 mg/kg, po administered for 14 days followed by adjuvant challenge relative to control; assay type: functional; settings: 336 h; method in brief: as §1
# [19] = tested on: Rattus norvegicus; experiment: Antiinflammatory activity in Wistar albino rat assessed as inhibition of adjuvant-induced arthritis at 1 mg/kg, po administered for 14 days followed by adjuvant challenge relative to control; assay type: functional; settings: 336 h; method in brief: as §1
# [20] = tested on: Rattus norvegicus; experiment: Antiinflammatory activity in Wistar albino rat assessed as inhibition of adjuvant-induced arthritis at 2 mg/kg, po administered for 14 days prior to adjuvant challenge relative to control; assay type: functional; method in brief: as §1
# [21] = tested on: Rattus norvegicus; experiment: Antiinflammatory activity in Wistar albino rat assessed as inhibition of adjuvant-induced arthritis at 30 mg/kg, po administered for 14 days prior to adjuvant challenge relative to control; assay type: functional; method in brief: as §1
# [22] = tested on: Rattus norvegicus; experiment: Antiinflammatory activity in Wistar albino rat assessed as inhibition of adjuvant-induced arthritis at 30 mg/kg, po administered for 14 days followed by adjuvant challenge relative to control; assay type: functional; settings: 336 h; method in brief: as §1
structure (smiles),measurement,setting,value
O=C(O)Cc1cccc2c1C(=O)c1ccccc1CO2,ED50,[1],> 18 mg/kg
COC(=O)Cc1ccc2c(c1)C(=O)c1ccccc1CO2,ED50,[1],15.2 mg/kg
CCOC(=O)Cc1ccc2c(c1)C(=O)c1ccccc1CO2,ED50,[1],17.8 mg/kg
O=C(O)Cc1cc2c(c([N+](=O)[O-])c1)OCc1ccccc1C2=O,ED50,[1],> 18 mg/kg
O=C(O)Cc1ccc2c(c1)C(=O)c1ccc(Cl)cc1CO2,ID30,[1],3 mg/kg
same,ED50,[1],41.6 mg/kg
COc1ccc2c(c1)COc1ccc(CC(=O)O)cc1C2=O,ED50,[1],> 18 mg/kg
O=C(O)Cc1ccc2c(c1)C(=O)c1cc(Cl)ccc1CO2,ID30,[1],> 18 mg/kg
same,ED50,[1],> 18 mg/kg
CC(C(=O)[O-])c1ccc2c(c1)C(=O)c1ccccc1CO2.CC(C(=O)[O-])c1ccc2c(c1)C(=O)c1ccccc1CO2.[Ca+2] (configuration not stated),ED50,[1],3.5 mg/kg
CC(C(=O)O)c1ccc2c(c1)C(=O)c1ccc(Cl)cc1CO2 (configuration not stated),ED50,[1],7.6 mg/kg
CCOC(=O)Cc1ccc2c(c1)OCc1ccccc1C2=O,ED50,[1],8.6 mg/kg
O=C(O)Cc1ccc2c(c1)OCc1cc(Cl)ccc1C2=O,ED50,[1],7.6 mg/kg
O=C(O)Cc1ccc2c(c1)OCc1cc(F)ccc1C2=O,ED50,[1],> 9 mg/kg
O=C(O)Cc1ccc2c(c1)OCc1cc(I)ccc1C2=O,ED50,[1],6.7 mg/kg
COc1ccc2c(c1)COc1cc(CC(=O)O)ccc1C2=O,ED50,[1],> 9 mg/kg
Cc1ccc2c(c1)COc1cc(CC(=O)O)ccc1C2=O,ED50,[1],6.6 mg/kg
O=C(O)Cc1ccc2c(c1)OCc1cc(C(F)(F)F)ccc1C2=O,ED50,[1],> 9 mg/kg
CC(C(=O)O)c1ccc2c(c1)OCc1cc(Cl)ccc1C2=O (configuration not stated),TD50,[2],32.3 mg/kg
same,ED50,[1],1.4 mg/kg
same,LD50 at 168 h,[3],12.1 mg/kg
same,AID2.0 (dose doubling pain index),[4],0.28 mg/kg
same,inhibition in vivo at 0.25 mg/kg,[5],50%
same,inhibition in vivo at 0.25 mg/kg,[6],26%
same,ED50,[7],36 mg/kg
CC(C(=O)O)c1ccc2c(c1)OCc1cc(F)ccc1C2=O (configuration not stated),ED50,[1],4 mg/kg
CC(C(=O)O)c1ccc2c(c1)OCc1cc(I)ccc1C2=O (configuration not stated),ED50,[1],4.8 mg/kg
CC(C(=O)O)c1ccc2c(c1)OCc1cc(C(F)(F)F)ccc1C2=O (configuration not stated),ED50,[1],> 9 mg/kg
CC(C(=O)O)c1ccc2c(c1)OCc1ccc(Cl)cc1C2=O (configuration not stated),ED50,[1],11.9 mg/kg
CC(C(=O)O)c1ccc2c(c1)C(=O)c1ccccc1CO2 (racemic),TD50,[2],14.1 mg/kg
same,inhibition in vivo at 2 mg/kg,[8],82%
same,ID50,[1],2.6 mg/kg
same,AID2.0 (dose doubling pain index),[4],0.4 mg/kg
same,inhibition in vivo at 0.25 mg/kg,[5],36%
same,inhibition in vivo at 0.25 mg/kg,[6],12%
same,ED50,[7],14 mg/kg
same,inhibition in vivo at 2 mg/kg,[9],57%
CC(C(=O)O)c1ccc2c(c1)OCc1ccccc1C2=O (racemic),TD50,[2],11.4 mg/kg
same,inhibition in vivo at 1 mg/kg,[10],59%
same,inhibition in vivo at 1 mg/kg,[11],110%
same,ID50,[1],0.76 mg/kg
same,LD50 at 168 h,[3],34.2 mg/kg
same,AID2.0 (dose doubling pain index),[4],0.18 mg/kg
same,inhibition in vivo at 0.25 mg/kg,[5],55%
same,inhibition in vivo at 0.25 mg/kg,[6],30%
same,ED50,[7],11 mg/kg
CC(C(=O)O)c1ccc2c(c1)C(=O)c1ccccc1CO2 (stereo in doubt; 10),ID50,[1],1.3 mg/kg
CC(C(=O)O)c1ccc2c(c1)C(=O)c1ccccc1CO2 (stereo in doubt; 11),ID50,[1],7.5 mg/kg
CC(C(=O)O)c1ccc2c(c1)OCc1ccccc1C2=O (stereo in doubt; 23),Ratio,[12],165.4
same,ED50,[1],0.43 mg/kg
same,Ratio,[13],15.4
same,Ratio,[14],32.3
CC(C(=O)O)c1ccc2c(c1)OCc1ccccc1C2=O (stereo in doubt; 24),ID50,[1],0.67 mg/kg
COc1ccc2c(c1)c(CC(=O)O)c(C)n2C(=O)c1ccc(Cl)cc1 [INDOMETHACIN],TD50,[2],6.6 mg/kg
same,inhibition in vivo at 2 mg/kg,[8],85%
same,ED50,[1],8.4 mg/kg
same,LD50 at 168 h,[3],18.9 mg/kg
same,AID2.0 (dose doubling pain index),[4],1.53 mg/kg
same,inhibition in vivo at 0.5 mg/kg,[15],48%
same,inhibition in vivo at 0.5 mg/kg,[16],26%
same,ED50,[7],10 mg/kg
same,inhibition in vivo at 2 mg/kg,[9],48%
O=C(O)Cc1ccc2c(c1)C(=O)c1ccccc1CO2 [ISOXEPAC],TD50,[2],63 mg/kg
same,inhibition in vivo at 2 mg/kg,[8],55%
same,ED50,[1],14.3 mg/kg
same,LD50 at 168 h,[3],199 mg/kg
same,AID2.0 (dose doubling pain index),[4],3.18 mg/kg
same,inhibition in vivo at 10 mg/kg,[17],77%
same,inhibition in vivo at 10 mg/kg,[18],56%
same,ED50,[7],95 mg/kg
same,inhibition in vivo at 2 mg/kg,[9],28%
CC(C(=O)O)c1cccc(C(=O)c2ccccc2)c1 (configuration not stated) [KETOPROFEN],TD50,[2],6.8 mg/kg
same,inhibition in vivo at 1 mg/kg,[19],42%
same,ED50,[1],12.5 mg/kg
same,AID2.0 (dose doubling pain index),[4],1.61 mg/kg
same,inhibition in vivo at 2 mg/kg,[20],84%
same,ED50,[7],71 mg/kg
O=C(O)Cc1ccc2c(c1)OCc1ccccc1C2=O [OXEPINAC],TD50,[2],79.9 mg/kg
same,inhibition in vivo at 2 mg/kg,[8],89%
same,ED50,[1],3.7 mg/kg
same,LD50 at 168 h,[3],110 mg/kg
same,AID2.0 (dose doubling pain index),[4],0.44 mg/kg
same,inhibition in vivo at 0.5 mg/kg,[15],55%
same,inhibition in vivo at 0.5 mg/kg,[16],31%
same,ED50,[7],58 mg/kg
same,inhibition in vivo at 2 mg/kg,[9],45%
CCCCC1C(=O)N(c2ccccc2)N(c2ccccc2)C1=O [PHENYLBUTAZONE],TD50,[2],96 mg/kg
same,inhibition in vivo at 30 mg/kg,[21],71%
same,ED50,[1],77.7 mg/kg
same,inhibition in vivo at 30 mg/kg,[22],58%
same,AID2.0 (dose doubling pain index),[4],17.22 mg/kg
same,ED50,[7],> 400 mg/kg
